Consider 2 compounds from ChEMBL document CHEMBL4699542, “Design and synthesis of novel methoxypyridine-derived gamma-secretase modulators” (Bioorg Med Chem, 2020).

Data set [1] in a line: Metabolic stability in rat liver microsomes assessed as parent compound remaining at 1 uM incubated for 30 mins. Format: ADME, Microsome. The note with it: 0.5 h. Put shortly: (§1)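 Test compound at 1 μM incubated 30 min with human, rat or mouse liver microsomes (1 mg/mL); parent remaining expressed as %.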
(Liver microsomes are a subcellular fraction often used to study metabolism.)

Data set [2] in a line: In vivo modulation of gamma secretase in transgenic J20 mouse overexpressing human APP assessed as reduction in plasma amyloid beta42 level at 100 mg/kg, po administered via gavage for 3 consecutive days and measured after 4 hrs post last dose on day 3 by meso scale discovery relative to control. Format: functional. The arrangement: scale not given: the % may be the effect or the level left. The note with it: time 3 day. Put shortly: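 Female J20 mice, 5–6 months old (n=5/dose), given vehicle (5% NMP/95% PEG300) or test article at 25, 50 or 100 mg/kg by oral gavage daily for 3 days. Sacrificed 4 h after final dose; plasma Aβ38/40/42 quantified by Meso Scale multiplex (SECTOR Imager 6000). Percent reduction versus vehicle; mean ± SEM, ANOVA.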

Data set [3] in a line: In vivo modulation of gamma secretase in transgenic J20 mouse overexpressing human APP assessed as reduction in plasma amyloid beta40 level at 25 mg/kg, po administered via gavage for 3 consecutive days and measured after 4 hrs post last dose on day 3 by meso scale discovery relative to control. In kind it is functional. On the set-up: scale not given: the % may be the effect or the level left. The note with it: time 3 day. In outline:
(§2)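 Female J20 mice, 5–6 months old (n=5/dose), dosed orally at 25, 50 or 100 mg/kg or with vehicle (5% NMP/95% PEG300) for 3 consecutive days. Plasma was taken 4 h after the final dose. Aβ38/40/42 measured by Meso Scale multiplex immunoassay, with % reduction relative to vehicle. Mean ± SEM, ANOVA.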

The target of the next data set is Gamma-secretase. The data set is described as follows: Modulation of gamma secretase in human SH-SY5Y cells overexpressing wild type APP751 assessed as inhibition of amyloid beta (35 to 42 residues) formation incubated for overnight by ELISA. Format: cell-based. In outline: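 SHSY5Y-APP751 cells plated at 75K/well and incubated overnight at 37 °C, then treated 24 h over 10 concentrations ([…]–10 μM, 1:3.16 steps, in duplicate). Medium Aβ42 measured by sandwich ELISA (Aβ35–42 capture, AP-conjugated Aβ1–12 detection, CDP-Star luminescence) against an Aβ42 standard curve.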
On the technique in general: An ELISA detects its analyte on a solid surface through an enzyme-linked reagent.

The target in a further data set is Cytochrome P450 2C19 (Homo sapiens, UniProt P33261). Description: Inhibition of recombinant CYP2C19 (unknown origin) by fluorescence-based assay. In kind it is ADME. Put shortly: (§3)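 Recombinant CYP isoforms (five tested) screened for inhibition in fluorescence-based assays; IC50 in μM.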
Chain of Cytochrome P450 2C19 (P33261 whole entry, canonical isoform): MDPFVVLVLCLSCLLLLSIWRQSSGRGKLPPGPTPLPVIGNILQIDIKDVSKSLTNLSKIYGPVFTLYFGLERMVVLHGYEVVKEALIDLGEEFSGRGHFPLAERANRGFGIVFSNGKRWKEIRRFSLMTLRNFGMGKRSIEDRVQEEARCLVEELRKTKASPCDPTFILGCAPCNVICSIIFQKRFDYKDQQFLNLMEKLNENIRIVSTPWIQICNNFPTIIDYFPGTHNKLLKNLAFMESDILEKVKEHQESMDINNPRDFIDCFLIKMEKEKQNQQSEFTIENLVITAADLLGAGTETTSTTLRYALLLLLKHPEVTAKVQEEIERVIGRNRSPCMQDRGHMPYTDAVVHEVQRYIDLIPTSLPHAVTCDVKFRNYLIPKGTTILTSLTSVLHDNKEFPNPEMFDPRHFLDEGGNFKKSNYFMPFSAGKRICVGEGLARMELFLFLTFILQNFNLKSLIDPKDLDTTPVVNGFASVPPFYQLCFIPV
A short description of data set [4]: Half life in CD-1 mouse at 5 mg/kg, po administered as single dose measured up to 24 hrs. In kind it is ADME, organism-based. The note with it: in vivo. In outline: (§4)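 Male CD-1 mice, 6–8 weeks old, single dose by tail vein (1 mg/kg, 3% NMP/45% PEG300/12% ethanol/40% water) or oral gavage (5 mg/kg, 5% NMP/95% PEG300). Retro-orbital plasma sampled 0.083 (iv only) to 24 h, n=3/timepoint, and analysed by HPLC/MS/MS. Non-compartmental analysis. Half-life taken from the terminal phase using ≥3 non-zero points after Tmax.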

Data set [5] is described as follows: AUC infinity in CD-1 mouse at 5 mg/kg, po administered as single dose measured up to 24 hrs. In kind it is ADME, organism-based. On the set-up: route oral, dose 5 mg/kg, time <=24. The note with it: in vivo. Put shortly: as §4
Data set [6] in a line: Drug level in plasma of transgenic J20 mouse overexpressing human APP at 100 mg/kg, po administered via gavage for 3 consecutive days and measured after 4 hrs post last dose on day 3 by HPLC-MS/MS analysis. The note with it: time 3 day. In kind it is ADME, organism-based. Put shortly: (§5)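 Female J20 mice, 5–6 months old, given 25, 50 or 100 mg/kg orally (5% NMP/95% PEG300) daily for 3 days, n=5/dose. Plasma and brain taken 4 h after the final dose and analysed by LC-MS/MS. LLOQ was 1 ng/mL in plasma and 5 ng/g in brain.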

Data set [7] in a line: Drug level in plasma of transgenic J20 mouse overexpressing human APP at 50 mg/kg, po administered via gavage for 3 consecutive days and measured after 4 hrs post last dose on day 3 by HPLC-MS/MS analysis. In kind it is ADME, organism-based. The note with it: time 3 day. Put shortly:
as §5

The nature of data set [8]: Drug level in brain of transgenic J20 mouse overexpressing human APP at 25 mg/kg, po administered via gavage for 3 consecutive days and measured after 4 hrs post last dose on day 3 by HPLC-MS/MS analysis. Format: ADME, organism-based. The note with it: time 3 day, read-out: Ct. Put shortly:
as §5

Another data set deals with Cytochrome P450 2C9 (Homo sapiens, UniProt P11712). The data set is described as follows: Inhibition of recombinant CYP2C9 (unknown origin) by fluorescence-based assay. Format: ADME. Put shortly: as §3
Chain of Cytochrome P450 2C9 (P11712 whole entry): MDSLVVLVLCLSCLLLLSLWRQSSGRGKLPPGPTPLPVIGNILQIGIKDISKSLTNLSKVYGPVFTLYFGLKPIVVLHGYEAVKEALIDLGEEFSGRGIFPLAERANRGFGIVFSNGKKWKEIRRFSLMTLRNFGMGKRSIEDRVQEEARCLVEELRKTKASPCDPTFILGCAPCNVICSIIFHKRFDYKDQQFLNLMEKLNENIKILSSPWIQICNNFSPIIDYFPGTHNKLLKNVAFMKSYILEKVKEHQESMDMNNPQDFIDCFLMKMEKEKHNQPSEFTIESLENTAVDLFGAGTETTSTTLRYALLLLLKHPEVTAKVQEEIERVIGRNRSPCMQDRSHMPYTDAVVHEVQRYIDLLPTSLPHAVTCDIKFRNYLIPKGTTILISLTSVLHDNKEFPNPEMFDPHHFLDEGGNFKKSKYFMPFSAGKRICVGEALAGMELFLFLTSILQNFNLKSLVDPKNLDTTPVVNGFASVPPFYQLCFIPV
Data set [9] in a line: Ratio of drug level in brain to plasma of transgenic J20 mouse overexpressing human APP at 100 mg/kg, po administered via gavage for 3 consecutive days and measured after 4 hrs post last dose on day 3 by HPLC-MS/MS analysis. In kind it is ADME, organism-based. The note with it: 72 h, time 3 day. In outline:
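Female J20 mice, 5–6 months old (n=5/dose), dosed by oral gavage once daily for 3 days in 5% NMP/95% PEG300 vehicle. Sacrificed 4 h after the day-3 dose. Plasma and brain drug levels measured by LC-MS/MS (LLOQ 1 ng/mL plasma, 5 ng/g brain). Ratio = brain level/plasma level.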

Data set [10] can be described thus: In vivo modulation of gamma secretase in transgenic J20 mouse overexpressing human APP assessed as reduction in plasma amyloid beta40 level at 100 mg/kg, po administered via gavage for 3 consecutive days and measured after 4 hrs post last dose on day 3 by meso scale discovery relative to control. In kind it is functional. The arrangement: scale not given: the % may be the effect or the level left. The note with it: time 3 day. In outline: as §2

Data set [11] can be described thus: Volume of distribution at steady state in CD-1 mouse at 1 mg/kg, iv administered as single dose measured up to 24 hrs. In kind it is ADME, organism-based. The note with it: in vivo. Put shortly: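 Male CD-1 mice, 6–8 weeks old, single tail-vein dose in 3% NMP/45% PEG300/12% ethanol/40% sterile water. Retro-orbital plasma (K3EDTA) taken at 0.083, 0.25, 0.5, 1, 2, 4, 8 and 24 h, n=3/timepoint, analysed by HPLC/MS/MS. Non-compartmental analysis (Model 201, uniform weighting); Tmax read directly from the data.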

Data set [12] can be described thus: Ratio of drug concentration in CD-1 mouse brain to plasma at 0.4 mg/kg, iv measured after 1 hr. Format: ADME, organism-based.
Data set [13] in a line: Drug level in brain of transgenic J20 mouse overexpressing human APP at 100 mg/kg, po administered via gavage for 3 consecutive days and measured after 4 hrs post last dose on day 3 by HPLC-MS/MS analysis. Format: ADME, organism-based. The note with it: time 3 day, read-out: Ct. Put shortly:
as §5

A short description of data set [14]: Metabolic stability in human liver microsomes assessed as parent compound remaining at 1 uM incubated for 30 mins. Format: ADME, Microsome. The note with it: microsomes, 0.5 h, 1 µM. In outline: as §1

What is called IC50 is the midpoint of a concentration-inhibition curve. In general, AUC refers to concentration integrated over time. The term Vdss denotes the apparent volume that relates the amount in the body to the concentration in plasma or blood.

Some results are limits rather than exact numbers.

Regarding `CCn1nc2c(c1Nc1nc(-c3ccc(-n4cnc(C)c4)c(OC)n3)cs1)CCC2`, the figures for the Stabilty in data set [1] and in data set [14] were 67% and 51%, respectively. Moreover, the Activity came to 76% in [2], 19% in [3] and 68% in data set [10]. Further, the IC50 at Gamma-secretase is 33 nM; at Cytochrome P450 2C19 it was more than 100 µM; on Cytochrome P450 2C9 it was more than 100 µM. Further, the t1/2 in [4] came to 5.3 h. The same compound had an AUC in [5] of 1257 ng·h/mL. Moreover, the concentration at 72 h in data set [6] was 726 ng/mL; in data set [7], 223 ng/mL; in data set [8] it was 31 ng/g; in data set [13], 337 ng/g. The BPR in data set [9] was determined as 0.46; in data set [12] it was 0.37. In data set [11], the Vdss was determined as 2234 mL/kg.

As to `COc1nc(-c2csc(Nc3c4c(nn3CCF)CCCC4)n2)ccc1-n1cnc(C)c1`, the Stabilty in [1] and in data set [14] was 100% each time. In addition, the Activity in [2] is 55%; in data set [3] it was 11%; in [10], 46%. In addition, the IC50 was found to be 47 nM at Gamma-secretase, 4.6 µM at Cytochrome P450 2C19 and 6.8 µM on Cytochrome P450 2C9. In data set [4], this compound showed a t1/2 of 2.6 h. In data set [5], the AUC stood at 669 ng·h/mL. The concentration at 72 h was 183 ng/mL in [6], 639 ng/mL in data set [7], 39 ng/g in [8] and 105 ng/g in data set [13]. Moreover, the results for the BPR in data set [9] and in data set [12] were 0.57 and 0.81, respectively. The Vdss in [11] worked out at 2826 mL/kg.
